Screening data (PubChem BioAssay)
STAT3 act – IL-6 driven STAT3 reporter potentiators, primary screen, U3A cells, luciferase, luminescence, MLSCN library. IL-6 STAT3-luciferase reporter; 100% = signal with IL-6 EC80 alone. 190,000 tested, 0.91% active. activation (% of control), % at 5.6 µM. AID 871, 2007;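 active = activation above the screen-wide mean of compound activation plus 3 SD, cut at about 130% in these data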
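Test system: human U3A cells carrying STAT3-luciferase construct; control set: IL-6-only wells as 100% reference; timing: compound pre-incubation 1 h before IL-6, then 6 h stimulation at 37 °C; also added: IL-6 stimulus at 33 ng/mL final; evaluation: % activation versus median of IL-6-stimulated wells; detection: reporter luminescence signal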
STAT1 act – STAT1 signaling activators, primary screen, cell-based, HTS, luciferase reporter; NIH 3T3 STAT1-luciferase reporter, IFN-gamma, luminescence; 100% = IFN-gamma alone, no compound; activation (% of control), % at 5.5 µM; 200,000 tested, 2.6% active; AID 932, 2007;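 active = activation above the screen-wide mean activation plus 3 SD, cut at about 130% in these data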
STAT1 blocker – STAT1 signaling inhibitors, primary screen, cell-based, HTS, luciferase reporter; NIH 3T3 STAT1-luciferase reporter, IFN-gamma, luminescence; inhibition, % at 5.5 µM; 200,000 tested, 0.35% active;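 active = inhibition above a set limit, the mean inhibition across all tested compounds plus 3 SD, cut at about 34% in these data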
APP 5'UTR act – activators of APP 5'UTR luciferase reporter, primary screen, SH-SY5Y cells; SH-SY5Y APP 5'UTR luciferase reporter, luminescence; zero percent = DMSO vehicle wells; activation, % at 2 µM; 190,000 tested, 1% active;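 active = activation above a set limit, based on mean plus 3 SD of controls, cut at about 140% in these data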
STAT3 blocker – IL-6 driven STAT3 reporter inhibitors, primary screen, U3A cells, luciferase, luminescence, MLSCN library; IL-6 STAT3-luciferase reporter; host cell line lacks STAT1; inhibition, % at 5.5 µM; 190,000 tested, 0.89% active; AID 862, 2007;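 active = inhibition above the mean inhibition across all screened compounds plus 3 SD, cut at about 44% in these data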
NF-kB neuron act – activators of NF-kB expression in neurons, primary screen, cell-based, HTS | 190,000 tested, 1.6% active | human neuronal cells, NF-kB reporter expression; hits give high values | AID 1239, 2008 | fold change at 12.5 µM; in the data active = fold change above about 3.3
Hits are given with their value; n = inactive; x = no result given. An excerpt weighted towards active compounds, which were near 4.9% of everything screened.

SMILES	STAT3 act	STAT1 act	STAT1 blocker	APP 5'UTR act	STAT3 blocker	NF-kB neuron act
CCCCOC(=O)Nc1ccc(N2CCCCC2)cc1	n	140.0	n	n	n	6.14
COc1cc(NC(=O)Cc2c(C(=O)O)n(C)c3ccccc23)cc(OC)c1OC	n	n	n	n	n	n
CCCCOC(=O)Nc1ccc(N(C)C)cc1	n	144.5	n	171.3	n	4.03
c1ccc(N2CCN(c3nc4cc5c(cc4s3)OCO5)CC2)cc1	n	146	n	n	n	3.8
Cc1occc1C(=O)NN=C1C2CC3CC(C2)CC1C3	n	150	n	154	n	n
Cc1cccc(-c2nsc(SCC(=O)Nc3nccs3)n2)c1	n	n	n	n	n	n
CCc1ccc2c(c1)C1(SC(NC(C)=O)=NN1C(C)=O)C(=O)N2CC (stereo not drawn)	n	n	n	n	n	n
CCOC(=O)Cn1cnc(-c2ccc([N+](=O)[O-])cc2)c1	n	136	n	n	n	n
COc1ccc(C(=O)Nc2ccccc2C(N)=O)cc1	n	n	n	n	n	n
CC(NC(=O)c1ccnn1C)C1CCCO1 (stereo not drawn)	n	n	n	n	n	n
N/C(=N\OC(=O)c1ccc(Cl)cc1Cl)c1ccccc1	n	n	n	174	n	n
O=C1NN(c2ccccc2)C(=O)/C1=C/c1cccs1	n	n	n	n	n	n
Cc1cc(C(=O)COC(=O)CCc2nc3ccccc3s2)c(C)n1C	n	n	n	n	n	n
N#Cc1ccc(OCC(=O)OCC(=O)Nc2cc(C(F)(F)F)ccc2N2CCOCC2)cc1	n	n	n	n	n	n
COc1ccc(-n2cnc3sc(-c4ccccc4)cc3c2=O)cc1	n	149	n	n	n	3.5
Nc1ccccc1SCC(=O)N1CCc2ccccc21	n	n	n	n	n	n
COc1ccc(/C=C(\C#N)C(=O)OCC(=O)Nc2ccc(C(C)(C)C)cc2)cc1	n	n	n	n	n	n
Cc1cc(N2CCOCC2)ccc1/C=C1\NC(=O)N(CC(=O)Nc2ccc(F)cc2)C1=O	n	131.0	n	n	n	n
O=C(Nc1ccc(Cl)cc1)N1CCc2ccccc2C1	n	139	n	n	n	n
O=C(Nc1ccccc1O)c1c(O)c2c([nH]c1=O)CCCC2	n	n	n	n	n	4.5
Nn1c(SCC(=O)NC2CCCc3ccccc32)nnc1-c1ccc(Cl)cc1Cl (stereo not drawn)	n	n	n	n	n	n
Cc1cccc(/C=C/C(=O)c2ccc(N3CCOCC3)cc2)c1	n	n	n	n	n	n
CCCc1ccc(-c2cc(C(=O)Nc3ccc([N+](=O)[O-])cn3)c3ccccc3n2)cc1	n	n	n	n	n	n
CCCCN=c1scc(-c2ccc3c(c2)NC(=O)CO3)n1N=C1CCCC1	n	n	n	n	n	n
O=C(/C=C/Nc1ccc(Br)cc1F)c1ccco1	n	n	81.5	n	95.7	4.7
SMILES	STAT3 act	STAT1 act	STAT1 blocker	APP 5'UTR act	STAT3 blocker	NF-kB neuron act
COC(=O)c1ccc(NC(=O)CNc2ccccc2)cc1	n	n	n	n	n	n
O=C(C1CC=CCC1)N1CCC(CO)(Cc2ccc(Cl)cc2)CC1 (stereo not drawn)	n	n	n	n	n	n
Cc1ccc(OCc2ccc(C(=O)N3CCOCC3)cc2)cc1C	n	141.7	n	x	n	n
C/C(=N\NC(=O)c1nn(C)cc1Br)c1cccc(NC(=O)c2ccncc2)c1	n	141	n	n	n	n
O=c1cc(-c2ccc(O)cc2)oc2ccc(O)cc12	n	150	n	n	n	4.1
CC(=O)c1ccc(NC2=C(N3CCOCC3)C(=O)c3ccccc3C2=O)cc1	n	n	n	n	n	n
N/C(=N\OC(=O)COc1ccc(Cl)cc1Cl)c1ccccn1	n	n	n	n	n	5.2
CN(C)c1ccc(NC(=O)/C=C/c2ccccc2Cl)cc1	n	149.1	n	n	n	n
O=C1N2CCCc3cccc(c32)C12Nc1ccccc1S2 (stereo not drawn)	135	n	n	n	n	n
CC(C)(C)c1csc(NC(=O)c2ccc(Cl)s2)n1	n	137	n	n	n	3.6
Cc1cccc(C(=O)O/N=C2\CCCc3ccccc32)c1	n	n	n	n	n	n
Cc1cccc(N=C2NN=C(c3ccc4c(c3)OCCO4)CS2)c1	n	n	n	140.0	n	n
CCOC(=O)c1cc(-c2ccc3c(c2)OCCO3)n[nH]1	n	n	n	n	n	4.48
CCN1CCN(c2ccc(NC(=O)c3ccccc3F)cc2Cl)CC1	n	131.7	n	n	n	n
NC(=O)COc1ccc(-c2noc(COc3ccccc3[N+](=O)[O-])n2)cc1	n	n	n	n	n	n
N/N=C(/Cc1nc2ccccc2[nH]1)c1ccc([N+](=O)[O-])cc1	n	n	n	n	n	n
Cc1occc1C(=O)NC1CCCCCC1	n	n	n	n	n	n
Cc1ccc(Cn2cccc(-c3nc4ccccc4s3)c2=O)cc1	n	139.6	n	n	n	n
CCOc1ccc(C(=O)N/N=C/c2ccccc2[N+](=O)[O-])cc1	n	134	n	140	n	n
CC(=O)N1CCc2cc(S(=O)(=O)NCCC3=CCCCC3)ccc21	n	n	n	n	65	x
COc1ccc(C(=S)Nc2ccc(N(C)C)cc2)cc1	n	n	n	170.3	n	5.42
CCc1n[n+](CC(=O)c2ccccc2)c(N)s1	n	n	59.0	141.5	64.7	n
O=C1CCCCC1Sc1nnc(-c2ccc3c(c2)OCO3)o1 (stereo not drawn)	n	n	87.2	177.6	105.1	n
CC(C)C1CC(CCN)(Cc2ccccc2)CCO1 (stereo not drawn)	n	n	n	n	n	n
CCCCCCCCCCCC(=O)N/N=C/c1ccco1	n	n	n	n	n	n
SMILES	STAT3 act	STAT1 act	STAT1 blocker	APP 5'UTR act	STAT3 blocker	NF-kB neuron act
Cc1nnc(C)n1N	n	n	n	n	n	n
OCc1cn(-c2ccccc2)nc1-c1ccc2c(c1)OCCO2	n	144	n	n	n	n
Cc1ccc(O)c(-c2cc3ccccc3[nH]2)c1	n	n	n	n	n	n
O=C(Nc1ccccc1C(=O)O)c1ccc(Cl)c(S(=O)(=O)N2CCOCC2)c1	n	n	51.3	n	n	n
COc1cc(NC(=O)Cn2c(=O)n(-c3cccc(C)c3)c(=O)c3c(C)c(C)sc32)cc(OC)c1	n	n	n	n	n	n
CCOc1ccc2nc(NC(=O)CSc3ccccc3)sc2c1	n	n	n	n	n	n
CC(C)N(Cc1ccccc1)CC(O)COc1ccc(S(=O)(=O)N2CCOCC2)cc1Cl (stereo not drawn)	n	n	n	n	n	n
CC(C)(C)NC(=S)NCc1ccncc1	n	n	n	n	n	n
O=C(NNC(=O)C1CCCCC1)c1ccc(Br)cc1	n	n	n	n	n	n
